The values below come from ChEMBL document CHEMBL1817562, “Docking and SAR studies of D- and L-isofagomine isomers as human β-glucocerebrosidase inhibitors” (Bioorg Med Chem, 2011).

A value given as a limit tells only on which side of the number the result lay.

For assay [1], the species on record is Rattus norvegicus. The assay can be described thus: Inhibition of rat intestinal cellobiase assessed as production of p-nitrophenol at 1000 uM by spectrophotometry.
A further assay relates to Canavalia ensiformis. Kind of assay: Inhibition of jack beans alpha-mannosidase assessed as production of p-nitrophenol at 1000 uM by spectrophotometry. The method, boiled down: (§1)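 p-Nitrophenyl glycoside matched to each enzyme, 2 mM, with enzyme at that enzyme's optimum pH: Penicillium decumbens α-L-rhamnosidase pH 4.0, bovine liver β-galactosidase pH 6.8, coffee bean α-galactosidase pH 6.5, jack bean α-mannosidase pH 4.5, snail β-mannosidase pH 4.5. Stopped with 400 mM Na2CO3; released p-nitrophenol read at 400 nm.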

The target of assay [2] is Sucrase-isomaltase, intestinal (Rattus norvegicus) (UniProt P23739). The conditions noted are these: 1000 uM.
Sequence of Sucrase-isomaltase, intestinal (Rattus norvegicus) (P23739 1-1013 limits assumed): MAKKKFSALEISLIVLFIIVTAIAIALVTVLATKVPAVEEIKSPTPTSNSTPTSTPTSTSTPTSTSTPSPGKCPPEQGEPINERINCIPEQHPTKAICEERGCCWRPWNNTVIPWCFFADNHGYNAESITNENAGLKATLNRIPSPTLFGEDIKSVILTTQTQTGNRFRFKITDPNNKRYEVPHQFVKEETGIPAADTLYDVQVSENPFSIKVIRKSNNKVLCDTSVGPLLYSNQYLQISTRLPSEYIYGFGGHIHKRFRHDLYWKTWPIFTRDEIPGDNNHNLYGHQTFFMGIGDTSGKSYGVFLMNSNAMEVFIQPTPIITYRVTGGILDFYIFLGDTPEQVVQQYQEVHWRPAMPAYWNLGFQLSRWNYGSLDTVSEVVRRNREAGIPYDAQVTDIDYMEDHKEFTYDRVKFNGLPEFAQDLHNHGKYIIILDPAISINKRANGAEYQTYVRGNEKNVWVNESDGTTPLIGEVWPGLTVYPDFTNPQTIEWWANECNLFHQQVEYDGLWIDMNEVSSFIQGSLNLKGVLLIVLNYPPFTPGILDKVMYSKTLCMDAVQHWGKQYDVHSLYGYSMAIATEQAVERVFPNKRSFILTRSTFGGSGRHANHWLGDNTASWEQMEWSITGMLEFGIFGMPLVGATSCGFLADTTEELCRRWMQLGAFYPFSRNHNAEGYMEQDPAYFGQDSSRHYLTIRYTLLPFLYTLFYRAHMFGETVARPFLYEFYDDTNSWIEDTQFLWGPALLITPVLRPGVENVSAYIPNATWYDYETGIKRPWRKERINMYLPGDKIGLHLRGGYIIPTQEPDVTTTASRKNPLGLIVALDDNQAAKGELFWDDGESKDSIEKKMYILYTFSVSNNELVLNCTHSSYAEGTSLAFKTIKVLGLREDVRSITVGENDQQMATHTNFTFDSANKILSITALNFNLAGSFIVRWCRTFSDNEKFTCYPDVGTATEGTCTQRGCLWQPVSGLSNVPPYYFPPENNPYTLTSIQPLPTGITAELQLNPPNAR
Sequence of Sucrase-isomaltase, intestinal (Rattus norvegicus) (P23739 1014-1841 limits assumed): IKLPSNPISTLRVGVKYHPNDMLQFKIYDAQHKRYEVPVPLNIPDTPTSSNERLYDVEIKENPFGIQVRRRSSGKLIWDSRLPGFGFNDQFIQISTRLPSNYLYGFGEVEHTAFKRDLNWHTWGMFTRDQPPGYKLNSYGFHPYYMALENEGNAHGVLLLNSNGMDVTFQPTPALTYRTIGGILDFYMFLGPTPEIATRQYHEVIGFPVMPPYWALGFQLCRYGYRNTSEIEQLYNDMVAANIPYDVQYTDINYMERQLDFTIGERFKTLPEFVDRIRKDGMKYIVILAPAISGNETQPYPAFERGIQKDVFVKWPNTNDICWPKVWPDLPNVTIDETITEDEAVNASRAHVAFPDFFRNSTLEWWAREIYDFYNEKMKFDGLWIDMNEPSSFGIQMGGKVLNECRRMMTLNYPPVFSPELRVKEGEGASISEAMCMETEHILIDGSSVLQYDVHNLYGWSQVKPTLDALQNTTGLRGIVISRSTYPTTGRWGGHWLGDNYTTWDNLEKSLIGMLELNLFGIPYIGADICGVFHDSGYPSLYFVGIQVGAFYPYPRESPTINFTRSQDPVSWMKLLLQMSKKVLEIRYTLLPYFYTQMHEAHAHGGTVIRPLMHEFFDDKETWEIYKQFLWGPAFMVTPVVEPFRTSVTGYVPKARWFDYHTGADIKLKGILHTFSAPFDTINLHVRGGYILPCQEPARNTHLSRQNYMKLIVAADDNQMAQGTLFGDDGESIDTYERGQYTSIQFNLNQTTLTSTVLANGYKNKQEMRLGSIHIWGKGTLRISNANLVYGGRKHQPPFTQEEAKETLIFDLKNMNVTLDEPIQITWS
Assay [3] concerns the target Lactase/phlorizin hydrolase (Rattus norvegicus, UniProt Q02401). Kind of assay: Inhibition of rat intestinal lactase assessed as production of p-nitrophenol by spectrophotometry.
Another assay relates to Coffea. The assay can be described thus: Inhibition of coffee beans alpha-galactosidase assessed as production of p-nitrophenol at 1000 uM by spectrophotometry. A digest of the protocol: as §1
In the next assay the target is T1, Beta-galactosidase (Bos taurus, UniProt Q58D55).
T1 sequence (Q58D55 whole entry): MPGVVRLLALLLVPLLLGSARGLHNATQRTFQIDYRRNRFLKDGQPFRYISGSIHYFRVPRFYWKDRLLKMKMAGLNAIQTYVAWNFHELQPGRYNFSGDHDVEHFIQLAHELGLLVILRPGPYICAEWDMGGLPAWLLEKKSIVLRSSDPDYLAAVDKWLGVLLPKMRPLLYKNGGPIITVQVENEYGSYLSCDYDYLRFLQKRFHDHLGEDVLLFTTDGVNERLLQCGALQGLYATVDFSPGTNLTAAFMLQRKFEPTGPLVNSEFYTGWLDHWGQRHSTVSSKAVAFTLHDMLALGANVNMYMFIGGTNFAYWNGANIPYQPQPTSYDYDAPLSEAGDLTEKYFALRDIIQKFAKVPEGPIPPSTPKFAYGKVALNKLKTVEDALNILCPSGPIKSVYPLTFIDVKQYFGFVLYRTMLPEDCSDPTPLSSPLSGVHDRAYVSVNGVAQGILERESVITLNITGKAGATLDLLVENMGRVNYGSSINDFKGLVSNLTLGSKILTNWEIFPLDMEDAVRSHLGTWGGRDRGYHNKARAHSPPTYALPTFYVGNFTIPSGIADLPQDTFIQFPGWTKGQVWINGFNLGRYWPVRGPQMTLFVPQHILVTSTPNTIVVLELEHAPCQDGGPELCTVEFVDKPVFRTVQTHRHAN
Kind of assay: Inhibition of bovine liver beta-galactosidase assessed as production of p-nitrophenol by spectrophotometry.

A further assay has as its system Penicillium decumbens. The assay can be described thus: Inhibition of Penicillium decumbens alpha-L-rhamnosidase assessed as production of p-nitrophenol at 1000 uM by spectrophotometry. A digest of the protocol:
as §1

Assay [4] concerns the target T2, Lysosomal acid glucosylceramidase (Homo sapiens) (UniProt P04062).
T2 sequence (whole entry): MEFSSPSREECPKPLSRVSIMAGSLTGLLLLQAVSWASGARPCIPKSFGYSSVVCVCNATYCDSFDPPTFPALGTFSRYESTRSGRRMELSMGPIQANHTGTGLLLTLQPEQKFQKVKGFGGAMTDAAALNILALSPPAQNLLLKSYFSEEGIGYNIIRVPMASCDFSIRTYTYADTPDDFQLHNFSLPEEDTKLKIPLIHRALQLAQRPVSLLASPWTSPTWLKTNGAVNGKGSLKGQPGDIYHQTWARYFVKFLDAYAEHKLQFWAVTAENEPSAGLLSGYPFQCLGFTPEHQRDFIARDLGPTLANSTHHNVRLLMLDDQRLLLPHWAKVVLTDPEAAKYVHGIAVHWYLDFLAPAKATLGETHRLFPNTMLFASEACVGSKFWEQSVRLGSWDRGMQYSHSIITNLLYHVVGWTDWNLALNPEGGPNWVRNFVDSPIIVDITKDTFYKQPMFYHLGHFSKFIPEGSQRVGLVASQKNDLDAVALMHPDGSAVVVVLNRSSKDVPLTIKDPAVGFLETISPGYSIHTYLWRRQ
The conditions noted are these: 1000 uM.

A further assay has as its system Helix pomatia. Kind of assay: Inhibition of snail beta-mannosidase assessed as production of p-nitrophenol at 1000 uM by spectrophotometry. The method, boiled down:
as §1

The species entered for assay [5] is Rattus norvegicus. The conditions noted are these: 1000 uM.
For assay [6], the target named is T3, Tissue alpha-L-fucosidase (Bos taurus) (UniProt Q2KIM0).
T3 sequence (whole entry): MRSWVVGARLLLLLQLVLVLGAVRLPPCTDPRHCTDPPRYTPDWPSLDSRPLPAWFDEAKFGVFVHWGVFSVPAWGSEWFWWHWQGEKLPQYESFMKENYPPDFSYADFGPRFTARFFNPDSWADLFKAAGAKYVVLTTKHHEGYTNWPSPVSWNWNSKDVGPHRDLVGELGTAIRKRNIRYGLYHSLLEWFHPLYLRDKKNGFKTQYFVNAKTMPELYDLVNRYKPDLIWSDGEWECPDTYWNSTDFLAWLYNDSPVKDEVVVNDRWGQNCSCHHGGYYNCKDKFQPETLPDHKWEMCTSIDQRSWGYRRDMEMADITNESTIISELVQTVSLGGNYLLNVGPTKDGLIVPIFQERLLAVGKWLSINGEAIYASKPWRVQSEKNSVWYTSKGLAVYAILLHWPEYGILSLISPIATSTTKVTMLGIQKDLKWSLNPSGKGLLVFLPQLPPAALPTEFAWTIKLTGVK
The conditions noted are these: 1000 uM.

In a further assay the test system is Oryza sativa. As to conditions: 1000 uM.
Assay [7] addresses Sucrase-isomaltase, intestinal (Rattus norvegicus) (UniProt P23739). As to conditions: 1000 uM. The source holds these as a separate data set.
A further assay deals with Prunus dulcis. The conditions noted are these: 1000 uM.
The target in assay [8] is Sucrase-isomaltase, intestinal (Rattus norvegicus, UniProt P23739). The assay can be described thus: Inhibition of rat intestinal sucrase assessed as release of D-glucose at by spectrophotometry.
Sequence of Sucrase-isomaltase, intestinal (P23739 1-1013 limits assumed): as the sequence (P23739 1-1013 limits assumed) above
Sequence of Sucrase-isomaltase, intestinal (P23739 1014-1841 limits assumed): as the sequence (P23739 1014-1841 limits assumed) above
Assay [9] can be described thus: Inhibition of almond beta-glucosidase assessed as production of p-nitrophenol using p-nitrophenyl glycoside as substrate by spectrophotometry.
The nature of assay [10]: Inhibition of coffee beans alpha-galactosidase assessed as production of p-nitrophenol by spectrophotometry. Details: species or system Coffea. The method, boiled down: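 Commercial enzymes were assayed at their own optimum pH: bovine epididymis α-L-fucosidase pH 5.5, bovine liver β-galactosidase pH 6.8, coffee bean α-galactosidase pH 6.5. Reactions contained 2 mM of the matching p-nitrophenyl glycoside plus enzyme. They were stopped with 400 mM Na2CO3, and released p-nitrophenol was read at 400 nm.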

Assay [11] can be described thus: Inhibition of rat intestinal cellobiase assessed as production of p-nitrophenol by spectrophotometry.
The target in assay [12] is T4, Glucosylceramidase (Bos taurus) (UniProt Q2KHZ8).
T4 sequence (whole entry): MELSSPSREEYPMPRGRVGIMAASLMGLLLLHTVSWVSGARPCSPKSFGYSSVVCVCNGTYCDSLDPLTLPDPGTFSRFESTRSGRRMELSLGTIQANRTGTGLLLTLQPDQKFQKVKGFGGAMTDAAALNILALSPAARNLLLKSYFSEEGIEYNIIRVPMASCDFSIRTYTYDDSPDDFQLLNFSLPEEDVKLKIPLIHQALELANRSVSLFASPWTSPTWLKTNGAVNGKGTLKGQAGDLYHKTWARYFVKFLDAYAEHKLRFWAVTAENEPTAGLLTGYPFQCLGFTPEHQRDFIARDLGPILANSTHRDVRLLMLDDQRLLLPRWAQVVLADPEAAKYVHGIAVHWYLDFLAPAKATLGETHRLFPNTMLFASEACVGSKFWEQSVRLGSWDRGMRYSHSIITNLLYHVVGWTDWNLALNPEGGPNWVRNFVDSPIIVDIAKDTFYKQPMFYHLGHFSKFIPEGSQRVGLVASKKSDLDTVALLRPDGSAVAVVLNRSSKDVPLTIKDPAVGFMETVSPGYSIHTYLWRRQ
Kind of assay: Inhibition of bovine liver beta-glucosidase assessed as production of p-nitrophenol using p-nitrophenyl glycoside as substrate at 1000 uM by spectrophotometry.

In assay [13] the target is T5, Beta-galactosidase (Bos taurus) (UniProt Q58D55).
T5 sequence (whole entry): T1 sequence (Q58D55 whole entry)
The assay can be described thus: Inhibition of bovine liver beta-galactosidase assessed as production of p-nitrophenol at 1000 uM by spectrophotometry. A digest of the protocol:
as §1

The nature of assay [14]: Inhibition of rat intestinal maltase assessed as production of D-glucose using maltose as substrate after 10 to 30 mins by spectrophotometry. A digest of the protocol: (§2)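 Enzymes were rice α-glucosidase at pH 5.0 and rat small-intestine brush border membranes (Kessler method) at pH 5.8. Each reaction contained 25 mM maltose and enzyme and was incubated 10–30 min at 37 °C. Reactions were stopped by heating at 100 °C for 3 min, then centrifuged. Released D-glucose was measured with a glucose test reagent by absorbance at 505 nm.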

Assay [15] deals with Lactase/phlorizin hydrolase (Rattus norvegicus) (UniProt Q02401). As to conditions: 1000 uM.
Sequence of Lactase/phlorizin hydrolase (Rattus norvegicus) (Q02401 868-1928 limits assumed): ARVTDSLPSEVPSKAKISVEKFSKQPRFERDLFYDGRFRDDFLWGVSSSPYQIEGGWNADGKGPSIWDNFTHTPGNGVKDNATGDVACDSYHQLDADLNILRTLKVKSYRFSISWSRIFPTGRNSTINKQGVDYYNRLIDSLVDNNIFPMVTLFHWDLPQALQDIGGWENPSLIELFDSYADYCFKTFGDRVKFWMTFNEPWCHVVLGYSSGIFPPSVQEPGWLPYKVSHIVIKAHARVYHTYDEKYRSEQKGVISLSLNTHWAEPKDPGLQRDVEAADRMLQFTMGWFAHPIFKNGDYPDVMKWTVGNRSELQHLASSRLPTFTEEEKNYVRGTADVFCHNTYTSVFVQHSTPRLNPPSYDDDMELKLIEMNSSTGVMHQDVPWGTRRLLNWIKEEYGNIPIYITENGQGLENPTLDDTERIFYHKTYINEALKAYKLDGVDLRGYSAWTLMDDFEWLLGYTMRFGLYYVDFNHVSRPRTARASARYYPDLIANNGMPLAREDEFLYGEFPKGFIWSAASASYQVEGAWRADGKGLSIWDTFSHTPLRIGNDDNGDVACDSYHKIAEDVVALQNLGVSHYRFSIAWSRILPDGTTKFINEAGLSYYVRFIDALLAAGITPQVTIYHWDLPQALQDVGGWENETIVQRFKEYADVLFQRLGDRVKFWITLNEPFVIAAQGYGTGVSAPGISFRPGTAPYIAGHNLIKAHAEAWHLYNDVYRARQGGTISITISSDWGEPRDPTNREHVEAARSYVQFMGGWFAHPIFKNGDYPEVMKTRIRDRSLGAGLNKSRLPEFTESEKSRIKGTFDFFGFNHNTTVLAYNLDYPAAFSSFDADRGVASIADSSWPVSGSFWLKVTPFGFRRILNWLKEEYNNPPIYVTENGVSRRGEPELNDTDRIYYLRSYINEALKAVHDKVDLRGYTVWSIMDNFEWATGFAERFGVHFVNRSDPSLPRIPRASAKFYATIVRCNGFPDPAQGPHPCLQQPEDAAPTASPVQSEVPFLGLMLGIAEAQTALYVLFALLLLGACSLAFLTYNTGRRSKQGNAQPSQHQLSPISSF
A short description of assay [16]: Inhibition of rice alpha-glucosidase assessed as production of D-glucose using maltose as substrate after 10 to 30 mins by spectrophotometry. Also noted: species or system Oryza sativa. The method, boiled down: as §2

Sequence of Lactase/phlorizin hydrolase (Q02401 868-1928 limits assumed): as above

As a reminder, the inhibition is the share of the control response that was lost under treatment. A word on the IC50: it is the midpoint of a concentration-inhibition curve. For `OC[C@@H]1CNC[C@@H](O)[C@@H]1O`, the inhibition (in the assay listed under Rattus norvegicus [1]; with Canavalia ensiformis; in assay [2]; with Coffea; with Penicillium decumbens; in assay [4]) was under 50% throughout. Besides, the inhibition (in the assay on Helix pomatia; in the assay listed under Rattus norvegicus [5]; in [6]; in the assay with Oryza sativa; in [7]; in the assay with Prunus dulcis) was under 50% in each case. Also, the IC50 amounted to 646 µM in assay [3] and 389 µM at Beta-galactosidase.

In the case of `OC[C@@H]1CNC[C@H](O)[C@H]1O`, the inhibition (in the assay on Canavalia ensiformis; in the assay with Coffea; in the assay with Penicillium decumbens; in the assay with Helix pomatia; in the assay listed under Rattus norvegicus [5]; in assay [6]) was under 50% throughout. Further, the inhibition in the assay with Oryza sativa was under 50%. Also, the IC50 in assay [3] was 20 µM; in [8], 34 µM; on Beta-galactosidase it was 821 µM; in assay [9], 236 µM.

As to `OC[C@H]1CNC[C@@H](O)[C@H]1O`, the inhibition (in the assay with Canavalia ensiformis; in [2]; with Penicillium decumbens; with Helix pomatia; in the assay listed under Rattus norvegicus [5]; in assay [6]) was under 50% each time. For the same compound, the inhibition (with Oryza sativa; in [7]) was under 50% each time. The 50% inhibitory concentration (IC50) was determined as 144 µM in assay [10]; 0.51 µM in [3]; 4.5 µM in assay [11]; 21 µM at Beta-galactosidase; 3.2 µM in assay [9].

`OC[C@@H]1CNC[C@H](O)[C@@H]1O`: the inhibition (in the assay with Canavalia ensiformis; in assay [2]; in the assay on Penicillium decumbens; in assay [4]; in [12]; in the assay with Helix pomatia) was under 50% in each case. The inhibition (in the assay listed under Rattus norvegicus [5]; in [6]; in the assay with Oryza sativa; in assay [13]; in assay [7]) was under 50% each time. Further, the IC50 in [10] was determined as 450 µM; in [3], 90 µM; in assay [11], 607 µM; in assay [9], 983 µM.

In the case of `OC[C@@H]1NCC[C@@H](O)[C@@H]1O`, the results for the IC50 in [14] and in assay [16] were 668 µM and 980 µM, respectively. In addition, the inhibition (in the assay filed under Rattus norvegicus [1]; with Canavalia ensiformis; in assay [2]; with Coffea; in the assay with Penicillium decumbens; in [4]) was under 50% in each case. Moreover, the inhibition (in [12]; with Helix pomatia; in assay [15]; in assay [6]; in [13]; in assay [7]) was under 50% each time. This compound yielded an inhibition with Prunus dulcis of under 50%.

On to `OC[C@H]1NCC[C@@H](O)[C@H]1O`, for which the inhibition (in the assay filed under Rattus norvegicus [1]; in the assay with Canavalia ensiformis; in assay [2]; with Penicillium decumbens; in [4]; in assay [12]) was under 50% throughout. Further, the inhibition (in the assay on Helix pomatia; in [15]; in the assay listed under Rattus norvegicus [5]; in assay [6]; in the assay on Oryza sativa; in [13]) was under 50% in each case. The inhibition (in assay [7]; with Prunus dulcis) was under 50% in each case. In [10], the half-inhibitory concentration (IC50) amounted to 8 µM.

Take `OC[C@H]1NC[C@H](O)[C@@H](O)[C@@H]1O` [DUVOGLUSTAT]: the IC50 was 0.65 µM in assay [14]; 880 µM in [10]; 327 µM in [11]; 80 µM in assay [9]; 0.03 µM in [16]. The inhibition (with Canavalia ensiformis; with Penicillium decumbens; in [12]; in the assay on Helix pomatia) was under 50% in each case.
